Columns and labels:
[1] = system: P. aeruginosa (ATCC 27853); assay: Antibacterial broth-dilution MIC; type: cell-based, Pseudomonas aeruginosa
In short: (§1)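 Broth-dilution in 96-well plates against S. aureus ATCC 29213, B. cereus ATCC 10876, E. coli ATCC 22922, K. pneumoniae ATCC 13883 and P. aeruginosa. Test compound concentrations spanned 10–100 mM. CTAB served as positive control and DMSO as negative control. Activity was reported as minimum inhibitory concentration.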

S.aureus (ATCC 29213) = assay: Antibacterial broth-dilution MIC; type: cell-based, Staphylococcus aureus
In short: as §1

B.cereus (ATCC 10876) = assay: Antibacterial broth-dilution MIC; type: cell-based, Bacillus cereus
In short: as §1

E. coli (ATCC 22922) = assay: Antibacterial broth-dilution MIC; type: cell-based, Escherichia coli
In short: as §1

[2] = system: K. pneumonia (ATCC 13883); assay: Antibacterial broth-dilution MIC; type: cell-based, Klebsiella pneumonia
In short: as §1

HaCaT cells = assay: In-vitro cytotoxicity MTT assay; type: cell-based, human
In short: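 HaCaT cells in DMEM with FBS, glutamine and penicillin/streptomycin were seeded one day earlier and incubated 24 h. Exposed to test compound (20–1.25 mg/mL), 4% ethyl acetate blank or 20% DMSO control for 24 h at 37 °C, 5% CO2. Morphology was checked by microscopy. After PBS wash, MTT (1 mg/mL) was added for 2 h, dissolved in isopropanol and absorbance read. Mean of 3 wells, ≥3 independent experiments.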

[3] = target: T1, bovine serum albumin (BSA) (Bos taurus, UniProt P02769); assay: Thermodynamic BSA binding studies; conditions: for ΔH (enthalpy change) / ΔS (entropy change): van't Hoff, 298-313 K
In short: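 BSA (10 μM) in phosphate buffer pH 7.4 in a 1.0 cm quartz cuvette. Excitation 295 nm, emission scanned 300–400 nm at 298, 308 and 313 K. Titrated with 15 μL of test compound. Binding constants were taken at each temperature, with ΔG = −RT lnKa. ΔH and ΔS were calculated from the Ka values across the three temperatures.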

[4] = target: T1, bovine serum albumin (BSA); assay: BSA steady state/intrinsic fluorescence quenching study; type: binding; conditions: 298 K; for bimolecular quenching constant Kq x 10^12: pH 7.4, τ0 10^−8 s; for Stern-Volmer constant Ksv x 10^4 / binding constant Ka: phosphate buffer pH 7.4
In short: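 BSA (10 μM stock) in phosphate buffer pH 7.4 in a 1.0 cm quartz cuvette at 298 K. Intrinsic fluorescence: excitation 295 nm, scan 300–400 nm, intensity read at 336 nm. Slits were 10 nm (excitation) and 5.0 nm (emission). Titrated with test compound stock (0.001 M) and read after each addition. Ksv and Kq were obtained from Stern-Volmer plots of F0/F versus quencher concentration.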

[5] = target: T1, bovine serum albumin (BSA); assay: Competitive BSA binding experiments using site markers warfarin and ibuprofen; conditions: 298 K
[6] = Critical micelle concentration by pyrene fluorescence probe; type: physicochemical; conditions: 25 °C, pyrene as probe
In short: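 Pyrene probe (0.1 mM methanol stock) was dried in vials, then test compound solutions were added to give 1.6 μM final pyrene. Mixed on an orbital shaker for 24 h and measured at 298 K. Excitation 334 nm, emission 350–450 nm, slits 5.0/2.5 nm. CMC was taken from the plot of I1 (373 nm)/I3 (384 nm) versus concentration.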

[7] = in the presence of Ibuprofen (site II marker)
[8] = in the presence of Warfarin (site I marker)

T1 sequence (P02769 25-607): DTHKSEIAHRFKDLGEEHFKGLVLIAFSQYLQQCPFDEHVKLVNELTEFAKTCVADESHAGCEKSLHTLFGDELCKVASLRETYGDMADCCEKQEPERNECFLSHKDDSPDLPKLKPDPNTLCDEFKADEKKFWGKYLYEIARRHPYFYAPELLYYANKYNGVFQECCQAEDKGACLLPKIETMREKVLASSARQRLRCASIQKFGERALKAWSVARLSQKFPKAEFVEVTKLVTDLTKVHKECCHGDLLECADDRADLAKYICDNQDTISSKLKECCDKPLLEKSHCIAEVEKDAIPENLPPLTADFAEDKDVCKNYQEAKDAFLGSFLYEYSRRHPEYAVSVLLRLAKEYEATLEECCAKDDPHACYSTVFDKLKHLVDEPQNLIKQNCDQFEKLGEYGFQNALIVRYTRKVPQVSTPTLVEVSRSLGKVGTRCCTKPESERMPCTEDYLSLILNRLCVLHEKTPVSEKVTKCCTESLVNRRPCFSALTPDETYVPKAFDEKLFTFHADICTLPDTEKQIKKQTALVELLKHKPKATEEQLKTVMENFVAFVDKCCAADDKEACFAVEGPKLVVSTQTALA

Molecule	MIC ([1]; Gram-negative)	MIC (S.aureus (ATCC 29213); Gram-positive)	% Cell Viability (HaCaT cells; 2.5, 24 h)	% Cell Viability (HaCaT cells; 5, 24 h)	% Cell Viability (HaCaT cells; 10, 24 h)	Ka ([3]; 298 K)	ln Ka ([3]; 298 K)	ΔG (free energy) ([3]; 298 K)	Ka ([3]; 308 K)	ln Ka ([3]; 308 K)	ΔG (free energy) ([3]; 308 K)	Ka ([3]; 313 K)	ln Ka ([3]; 313 K)	ΔG (free energy) ([3]; 313 K)	ΔH (enthalpy change) [3]	ΔS (entropy change) [3]	MIC (B.cereus (ATCC 10876); Gram-positive)	MIC (E. coli (ATCC 22922); Gram-negative)	bimolecular quenching constant Kq x 10^12 [4]	Stern-Volmer constant Ksv x 10^4 [4]	further results
CCCCCCCCCCCCCCCC[N+](C)(C)C [+ve control, Cetyltrimethylammonium bromide, reference compound]	–	–	–	–	–	–	–	–	–	–	–	–	–	–	–	–	–	–	–	–	MIC ([1]; Pseudomonas aeruginosa, ATCC27853): 171 µM; MIC (S.aureus (ATCC 29213); Staphylococcus aureus, ATCC29213): 15.2 µM; MIC (B.cereus (ATCC 10876); Bacillus cereus, ATCC10876): 12.3 µM; MIC (E. coli (ATCC 22922); Escherichia coli, ATCC22922): 686 µM; MIC ([2]; Klebsiella pneumoniae, ATCC13883): 10.7 µM
Didecanoyl 2,2′-disulfanediyldibenzamide [Compound 2]	25600 µM	5400 µM	100.0%	100.0%	63.7%	225000 M⁻¹	12.32	-30.60 KJmol^−1	3580 M⁻¹	8.18	-20.76 KJmol^−1	405 M⁻¹	6.00	-15.77 KJmol^−1	-325.26 KJmol^−1	-988.78 Jmol^−1K^−1	2530 µM	>25300 µM	2.26 x 10^12 M^−1s^−1	2.26 x 10^4 M^−1	toxicity to the cells (in words) (HaCaT cells; at a concentration of <10 mg/ml): non-toxic; binding constant Ka [4]: 225000 M⁻¹; MIC ([2]; Gram-negative): 26300 µM; Ka ([5]; Blank (no site marker)): 429000 M⁻¹; Ka [5, 7]: 64600 M⁻¹; Ka [5, 8]: 15700 M⁻¹
Dioctyl 2,2′-disulfanediyldibenzamide [Compound 1]	>15600 µM	12500 µM	82.9%	62.6%	23.0%	5470 M⁻¹	8.61	-21.68 KJmol^−1	3250 M⁻¹	8.09	-18.73 KJmol^−1	461 M⁻¹	6.13	-17.26 KJmol^−1	-109.5 KJmol^−1	-294.7 Jmol^−1K^−1	3120 µM	21400 µM	7.45 x 10^12 M^−1s^−1	7.45 x 10^4 M^−1	% Cell Viability (HaCaT cells; 20, 24 h): 18.4%; cell death by changes in cell morphology (HaCaT cells; microscopy, 10 mg/ml (Figure 5)): considerable amount of cell death; CMC [6]: 0.163 mM; binding constant Ka [4]: 5470 M⁻¹; MIC ([2]; Gram-negative): 25300 µM; Ka ([5]; Blank (no site marker)): 5060 M⁻¹; Ka [5, 7]: 2110 M⁻¹; Ka [5, 8]: 4950 M⁻¹

— publication PMC7644900 (Heliyon, 2020)
